The record followed here is PubChem BioAssay.

A short description of assay [1]: S. cerevisiae growth inhibition in permissive medium (OD615), pilot counter-assay for S. cerevisiae lifespan shortening project, permissive growth control (AID 705;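 active = growth inhibition above 25% in both replicates, a cutoff set 3 SD above the mean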). To be noted: OD615, 24 h, at 10 µM, stronger effect = higher value. In a few lines: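 assay system = Saccharomyces cerevisiae strain carrying genetically modified DeaD replicative-lifespan system | technique = absorbance (optical density) at 615 nm | buffer or medium = permissive raffinose/galactose medium | timing = cells pre-grown 4 h, then 24 h compound exposure, 30 °C humidified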

Assay [2] in a line: S. cerevisiae growth inhibition in restrictive medium, OD615, pilot screen, restrictive growth control, yeast lifespan reduction project (AID 706;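 active = growth inhibition above a set limit, 3 SD over mean compound inhibition, in both replicates, cut at about 43% in these data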;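 note: modified DeaD lifespan yeast strain shifted to restrictive glucose medium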). To be noted: OD615, 48 h, at 10 µM, stronger effect = higher value. In a few lines: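 System: modified S. cerevisiae. Buffer or medium: CSMM-D glucose medium. Incubation: 4 h pre-growth plus 48 h compound exposure, 30 °C. Detection: absorbance (optical density) measured at 615 nm.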

The nature of assay [3]: doxorubicin toxicity protection in MRP-1 cells – H69AR cells, CellTiter-Glo, duplicate, MRP-1 activator project, pilot screen (AID 807;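 active = viability increase at or above a cutoff of the median across tested compounds plus 3 SD, cut at about 8.5% in these data, passing the limit was not always enough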;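 note: compound pretreatment 18-22 h then 72 h combined with doxorubicin; 0% = doxorubicin alone and 100% = vehicle without doxorubicin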). To be noted: H69AR viability with doxorubicin, CellTiter-Glo luminescence; at 10 µM; stronger effect = higher value.
A short description of assay [4]: viability of HCT116 without oncogenic beta-catenin – human colon tumor cells, pilot screen (AID 823;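 active = cell viability at or below a set limit in both duplicate runs, the limit being the all-compound median minus 4 SD, cut at about 23% in these data, passing the limit was not always enough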;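 note: 0% = wells killed by 20 µM Hyamine and 100% = untreated DMSO cell wells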). To be noted: HCT116 beta-catenin knockout viability, CellTiter-Glo, 60 h; at 10 µM; stronger effect = lower value.
Assay [5] can be described thus: viability of PTEN-null HCT116 cells – cell-based, HCT116 clonal line, CellTiter-Glo, pilot screen (AID 824;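 active = viability at or below 27.92% in each of two runs, the all-compound median minus 4 SD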;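 note: 0% = 20 µM Hyamine control and 100% = vehicle cell control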). To be noted: HCT116 PTEN-deleted viability, 60 h, at 10 µM, stronger effect = lower value. (ATP-based viability assays read luminescence as a measure of living cells.)
The nature of assay [6]: RAM pathway blockade in budding yeast – dse1pr::URA3 reporter, 5-FOA selection, pilot screen (AID 869;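 active = inhibition over a set limit, the all-compound mean plus 3 SD, in both replicate runs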;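 note: 0% = DMSO wells with no growth and 100% = 10 µM 1-NA-PP1 with full growth; RAM network block rescues cells from 5-FOA so hits raise OD615 growth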). Particulars: S. cerevisiae dse1pr::URA3 5-FOA growth, OD615, 2 d; at 10 µM; stronger effect = higher value; strain carries analog-sensitive mutant Cbk1 kinase.
Assay [7] can be described thus: RAM signaling pathway blockade in yeast – S. cerevisiae, Pdr1DBD-CYC8 efflux-inhibited sensitized strain, primary screen (AID 1298).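 Note: 0% = DMSO untreated cells without growth and 100% = 10 µM 1-NA-PP1 full growth; higher means more yeast growth rescued from 5-FOA killing.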 Particulars: S. cerevisiae cbk1-as DSE1-URA3 strain, 5-FOA growth OD615, 2 d; at 50 µM; stronger effect = higher value.

A number with no mark means an inactive call. Inconclusive results are not listed. The source made the active and inactive calls.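 Rule for the calls, unless noted: active = RAM network inhibition above 8.4% in each of two replicates, 3 SD over the compound average; inconclusive = above 8.4% inhibition in only one replicate; inactive = 8.4% inhibition or less in each replicate.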

As usually defined, the viability is a read-out of living cells in per cent, often relative to untreated cells. The term inhibition denotes the relative decrease from the control value, in per cent. With `Cc1ccc(S(=O)(=O)N(CC(O)CN2CCCCC2)c2ccccc2)cc1` (configuration not stated), the growth inhibition was 0.475% in assay [1] and 0.56% in assay [2]. The viability increase in assay [3] is -2.49%. The viability was 71.6% in assay [4] and 96.6% in assay [5]. In assay [6], the inhibition is 2.97%. The RAM network inhibition in assay [7] was 3.38%.
Consider `Cc1ccc(OC(=O)CCC(=O)Nc2ccc(S(=O)(=O)Nc3cc(C)on3)cc2)cc1`, for which the growth inhibition in assay [1] is -2.27%; in assay [2], 0.38%. The viability increase in assay [3] is -1.11%. Further, the figures for the viability in assay [4] and in assay [5] were 109% and 106%, respectively. In assay [6], the inhibition is 0.875%. Moreover, the RAM network inhibition in assay [7] is 3.97%.
For `CCOCCn1c(SCC(=O)OCc2ccccc2)nc2c1c(=O)[nH]c(=O)n2C`, the growth inhibition was -13.7% in assay [1] and -14.2% in assay [2]. Moreover, in assay [3], the viability increase is -0.57%. Besides, the viability in assay [4] was 104%; in assay [5], 101%. For the same compound, the inhibition in assay [6] is 0.495%. Further, the RAM network inhibition in assay [7] was 3.42%.
Consider `CCOc1ccc(-n2c(SCC(N)=O)nc3c([nH]c4ccccc43)c2=O)cc1`, for which the figures for the growth inhibition in assay [1] and in assay [2] were -16.6% and 2.87%, respectively. For the same compound, in assay [3], the viability increase was -2.27%. In addition, the viability in assay [4] is 62.5%; in assay [5] it was 71.4%. In addition, the RAM network inhibition in assay [7] is 11.2%.
In the case of `COc1ccc(C(=O)CSc2nnc(-c3ccccc3)o2)cc1`, the growth inhibition in assay [1] is 4.92%; in assay [2] it was 15.3%. The viability increase in assay [3] is -0.88%. Moreover, the viability is 95.6% in assay [4] and 88.8% in assay [5]. For the same compound, the RAM network inhibition in assay [7] was 7.56%.
In the case of `O=C(O)CN1C(=O)C2C3C=CC(C3)C2C1=O` (configuration not stated), the growth inhibition in assay [1] is -14.3%; in assay [2] it was -14.5%. Also, in assay [3], the viability increase is 0.28%. The viability in assay [4] was 102%; in assay [5] it was 88%. Also, in assay [6], the inhibition was 1.61%. The RAM network inhibition in assay [7] is 2.2%.
Regarding `COc1ccccc1CCNC(=O)CSc1nc(-c2ccco2)cc(C(F)(F)F)n1`, the growth inhibition was -13.3% in assay [1] and -5.15% in assay [2]. Moreover, the viability increase in assay [3] was -1.65%. The values for the viability in assay [4] and in assay [5] were 102% and 93.7%, respectively. In assay [7], the RAM network inhibition was 6.42%.
For `Cc1n[nH]c(C)c1S(=O)(=O)N(CC(=O)N1CCc2ccccc21)c1ccc(C(C)C)cc1`, the growth inhibition in assay [1] is -9.99%; in assay [2], 9.17%. In addition, the viability increase in assay [3] was -7.59%. Besides, the viability in assay [4] was 89.6%; in assay [5], 83.3%. Moreover, the inhibition in assay [6] is 1.94%. Also, the RAM network inhibition in assay [7] was 8.57%.
`Cc1cc(N2C(=O)CC(Cc3ccccc3)C2=O)no1` (configuration not stated): the results for the growth inhibition in assay [1] and in assay [2] were -6.49% and -11.5%, respectively. Also, the viability increase in assay [3] is 1.08%. Also, the viability in assay [4] and in assay [5] was 103% throughout. In assay [6], the inhibition was 1.55%. Further, in assay [7], the RAM network inhibition is 2.8%.
For `CS(=O)(=O)c1ccc2nc(NC(=O)Cc3ccccc3)sc2c1`, the values for the growth inhibition in assay [1] and in assay [2] were -10.9% and -4.83%, respectively. The viability increase in assay [3] is -4.98%. Moreover, the viability in assay [4] is 91.5%; in assay [5], 96.3%. Moreover, the RAM network inhibition in assay [7] was 3.94%.
Turning to `Cn1cccc1Cc1nnc(SCC(=O)NCc2ccccc2)n1-c1ccc(F)cc1`, the values for the growth inhibition in assay [1] and in assay [2] were -3.32% and 0.42%, respectively. The viability increase in assay [3] is -3.08%. Moreover, the results for the viability in assay [4] and in assay [5] were 90.8% and 89.8%, respectively. In assay [6], the inhibition was 2.85%. Besides, the RAM network inhibition in assay [7] is 2.8%.
Take `COC(=O)c1ccc(COc2ccc3c(C)c(C)c(=O)oc3c2)o1`: the growth inhibition in assay [1] is -4.33%; in assay [2], -4.88%. In addition, the viability increase in assay [3] is -0.68%. The viability in assay [4] is 101%; in assay [5], 105%. The inhibition in assay [6] is 1.5%. Moreover, in assay [7], the RAM network inhibition was 5.89%.
For the compound `Cc1ccn2cc(-c3ccc(S(=O)(=O)N4CCOCC4)cc3)nc2c1`, the results for the growth inhibition in assay [1] and in assay [2] were -2.96% and 6.53%, respectively. The viability increase in assay [3] was 2.12%. Further, the viability is 106% in assay [4] and 102% in assay [5]. Besides, the inhibition in assay [6] is 1.6%. Also, the RAM network inhibition in assay [7] was 1.79%.
On to `CC(=O)CCc1c(C)[nH]c2ccc(NC(C)=O)cc2c1=O`, for which the growth inhibition was 5.26% in assay [1] and 8.18% in assay [2]. For the same compound, the viability increase in assay [3] is -0.95%. For the same compound, the viability in assay [4] was 100%; in assay [5], 98%. Further, the inhibition in assay [6] was 0.77%. The RAM network inhibition in assay [7] is 2.81%.
Regarding `CC(O)Cc1nsc(NC(=O)c2cccs2)n1` (configuration not stated), the growth inhibition in assay [1] was -11.4%; in assay [2], -8.99%. In addition, in assay [3], the viability increase was -0.55%. Further, the viability in assay [4] was 104%; in assay [5], 100%. For the same compound, the inhibition in assay [6] was 0.84%. Besides, the RAM network inhibition in assay [7] is 0.26%.
Consider `Cc1ccc2nc(-c3ccccc3)cc(C(=O)O)c2c1`, for which the growth inhibition in assay [1] was -9.89%; in assay [2] it was 8.96%. In addition, in assay [3], the viability increase was -2.12%. In addition, the viability is 95.3% in assay [4] and 87.8% in assay [5]. Besides, in assay [6], the inhibition is 1.46%. Besides, the RAM network inhibition in assay [7] was 3.9%.
With `Cn1c(=O)c2c(nc(CN3CCN(Cc4ccccc4)CC3)n2Cc2ccc(Cl)cc2)n(C)c1=O`, the growth inhibition was -2.47% in assay [1] and -13.5% in assay [2]. The viability increase in assay [3] is -6.52%. The values for the viability in assay [4] and in assay [5] were 8.81% (active) and 10.3% (active), respectively. For the same compound, the inhibition in assay [6] is 1.27%. Further, the RAM network inhibition in assay [7] is 2.33%.
Regarding `O=C(CN1C(=O)CSc2ncccc21)NCCN1CCOCC1`, the results for the growth inhibition in assay [1] and in assay [2] were 0.545% and -1.25%, respectively. Besides, the viability increase in assay [3] was -0.4%. The viability is 106% in assay [4] and 99.7% in assay [5]. Besides, in assay [6], the inhibition was 2.09%. For the same compound, in assay [7], the RAM network inhibition was 3.41%.
